# Data reported in article PMC7138454 (Journal of medicinal chemistry, 2014).
# pIC50: −log10 of the molar value. Several values for one entry are separate records, joined by “and”; a condition that tells them apart may be missing. Identical values can stand only once. Entries after “also recorded” stand apart in the source; their conditions may differ. Like-named read-outs stand apart in the source and are kept apart here.
# Key:
# [1] = target: T1, OXE receptor (Homo sapiens, UniProt Q8TDS5); test: 5-oxo-ETE-induced calcium mobilization in indo-1-loaded neutrophils; type: cell-based; details: for Effect on 5-oxo-ETE-induced calcium mobilization: compound 10 μM
# [2] = tested on: LTB4; test: Selectivity: calcium mobilization in neutrophils in response to LTB4; type: cell-based, human; details: compound 10 μM; LTB4 10 nM
# In short: (§1)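 Neutrophils were prepared by dextran sedimentation, Ficoll and hypotonic lysis, loaded with indo-1 AM, and placed in a stirred cuvette at 37 °C in PBS with Ca++ 1.8 mM and Mg++ 1 mM. Fluorescence was read at excitation 331 nm and emission 410 nm. Vehicle or test compound was added at baseline, 5-oxo-ETE (10 nM final) 2 min later, and the second agonist 2 min after that. Digitonin (0.1% final) followed 1 min later for maximal signal.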
# [3] = tested on: PAF; test: Selectivity: calcium mobilization in neutrophils in response to PAF; type: cell-based, human; details: compound 10 μM; PAF 10 nM
# In short: as §1
# [4] = tested on: fMLP; test: Selectivity: calcium mobilization in neutrophils in response to fMLP; type: cell-based, human; details: compound 10 μM; fMLP 100 nM
# In short: as §1
# [5] = tested on: IL-8; test: Selectivity: calcium mobilization in neutrophils in response to IL-8; type: cell-based, human; details: compound 10 μM; IL-8 10 nM
# In short: as §1
# [6] = Metabolism by rat liver homogenates in the presence of NADPH; type: in vitro ADME; details: 20 μM, NADPH 1 mM, 60 min, 37 °C
# In short: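 Liver from male Sprague-Dawley rats was homogenised in ice-cold 0.25 M sucrose and spun at 600 × g for 10 min; the supernatant served as homogenate. It was incubated with test compound (20 μM) in phosphate buffer (pH 7.4, 50 mM final) with NADPH (1 mM final) for 60 min at 37 °C. Reactions were stopped with ice-cold MeOH. Products were analysed by reversed-phase C18 HPLC (22–42% acetonitrile gradient, 0.02% acetic acid) with photodiode-array UV detection.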
# [7] = Metabolism by rat liver homogenates in medium favoring β-oxidation; type: in vitro ADME; details: medium containing ATP, CoA, L-carnitine and NAD+
# [8] = Preliminary pharmacokinetic experiments in rats, oral administration; type: in vivo, rat; details: unpublished data
# [9] = target: T1, OXE receptor; details: concentration of 30 μM; cited from earlier work
# [10] = tested on: OXE receptor; details: cited from earlier work
# [11] = target: T1, OXE receptor; details: cited from earlier work
# [12] = tested on: eosinophils; test: 5-oxo-ETE-induced actin polymerization in eosinophils; type: cell-based, human; details: 5-oxo-ETE 10 nM
# [13] = tested on: neutrophils; test: 5-oxo-ETE-induced actin polymerization in neutrophils; type: cell-based, human; details: 5-oxo-ETE 10 nM
# In short: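 Unfractionated leukocytes came from healthy-donor blood by dextran sedimentation and hypotonic lysis. They were labelled with APC anti-CD49d (30 min, ice) and held at 5.5 × 10^6 cells/ml in PBS with Ca++ 1.8 mM and Mg++ 1 mM. Cells were preincubated 5 min at 37 °C with DMSO vehicle or test compound, then given 5-oxo-ETE (10 nM final) for 20 s. They were fixed in formaldehyde (8.5% final), permeabilised with lysophosphatidylcholine and stained overnight at 4 °C with NBD-phallacidin (0.3 μM final). F-actin was read by flow cytometry.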
# [14] = target: T1, OXE receptor; test: Agonist activity: calcium mobilization in neutrophils by the compound itself; type: cell-based
# In short: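 Neutrophils were isolated by dextran sedimentation, Ficoll centrifugation and hypotonic lysis, then loaded with indo-1 AM. In PBS with Ca++ 1.8 mM and Mg++ 1 mM (final, added 5 min before), cells sat in a stirred cuvette at 37 °C. Fluorescence was read at excitation 331 nm and emission 410 nm. After a stable baseline, DMSO vehicle or test compound was added, and 2 min later 5-oxo-ETE (10 nM final). Digitonin (0.1% final) gave maximal fluorescence.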
# [15] = calcium mobilization, 5-oxo-ETE 10 nM
# T1 sequence (Q8TDS5 whole entry): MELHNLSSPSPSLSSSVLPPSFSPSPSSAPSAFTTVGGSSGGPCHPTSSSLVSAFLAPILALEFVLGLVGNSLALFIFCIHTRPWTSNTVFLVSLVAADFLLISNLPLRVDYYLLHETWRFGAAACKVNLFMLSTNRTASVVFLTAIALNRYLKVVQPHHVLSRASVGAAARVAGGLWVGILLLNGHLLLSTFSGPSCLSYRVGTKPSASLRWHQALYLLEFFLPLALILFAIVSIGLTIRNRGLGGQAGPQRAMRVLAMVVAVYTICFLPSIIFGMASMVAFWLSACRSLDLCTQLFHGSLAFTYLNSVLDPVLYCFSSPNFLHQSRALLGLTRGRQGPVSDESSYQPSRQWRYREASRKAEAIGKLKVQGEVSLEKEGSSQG
smiles,measurement,setting,value
"CCCCCCc1cc2ccc(Cl)cc2n1C(=O)CC(C)CC(=O)O (racemic) [compound 34, 5-(6-Chloro-2-hexyl-indol-1-yl)-3-methyl-5-oxo-pentanoic acid]",Effect on 5-oxo-ETE-induced calcium mobilization,[1]; 5-oxo-ETE 10 nM,completely blocked
same,Effect on calcium response to LTB4,[2],no effect
same,Effect on calcium response to PAF,[3],no effect
same,Effect on calcium response to fMLP,[4],no effect
same,Effect on calcium response to IL-8,[5],no effect
same,Converted to a more polar product,[6],about 12%
same,Extent of metabolism,[6],metabolized to a small extent
same,Metabolism under conditions favoring β-oxidation,[7],Negligible metabolism; also recorded: no evidence for the metabolism
same,Appearance in the blood,[8],appear rapidly in the blood
"CCCCCCc1c(C(=O)CC(C)CC(=O)O)c2cc(Cl)ccc2n1C (racemic) [compound 53, 5-(5-Chloro-2-hexyl-1-methyl-1H-indol-3-yl)-3-methyl-5-oxo-pentanoic acid]",pIC50,"[1]; IC50, inhibition of 5-oxo-ETE-induced calcium mobilization in neutrophils, 5-oxo-ETE 10 nM added 2 min after antagonist",7.55 and ~7.52
same,Further increase in antagonist potency relative to 51 and 52,[1]; [15],over 10 fold
same,Effect on 5-oxo-ETE-induced calcium mobilization,[1]; 5-oxo-ETE 10 nM,completely blocked
same,Effect on calcium response to LTB4,[2],no effect
same,Effect on calcium response to PAF,[3],no effect
same,Effect on calcium response to fMLP,[4],no effect
same,Effect on calcium response to IL-8,[5],no effect
same,Extent of metabolism,[6],metabolized to an even lesser extent
same,Metabolism under conditions favoring β-oxidation,[7],Negligible metabolism; also recorded: no evidence for the metabolism
same,Appearance in the blood,[8],appear rapidly in the blood
O=C(O)CCCC(=O)n1ccc2ccccc21 [1(5-oxovalerate)indole],Antagonist activity,[9],no detectable activity
"CCCCC/C=C\C/C=C\C/C=C\C=C\[C@@H](O)CCCC(=O)O [5-HETE, 5S-hydroxy-6E,8Z,11Z,14Z-eicosatetraenoic acid]",Times less potent than 5-oxo-ETE,[10],100 times
"CCCCC/C=C\C[C@H](O)/C=C/C=C\C=C\C(=O)CCCC(=O)O [5-oxo-12-HETE, 5-oxo-12S-hydroxy-6E,8Z,10E,14Z-eicosatetraenoic acid]",Agonist activity (calcium mobilization by the compound itself),[11],Neither compound mobilized intracellular calcium; also recorded: not itself affecting intracellular calcium levels
O=C(O)CCCC(=O)/C=C/C=C\C/C=C\C/C=C\CCCCCO [5-oxo-20-hydroxy-ETE],Times less potent than 5-oxo-ETE,[10],100 times
CCCCC/C=C\C[C@H](O)/C=C/C=C/C=C/C(=O)CCCC(=O)O [8-trans-5-oxo-12-HETE],Agonist activity (calcium mobilization by the compound itself),[11],Neither compound mobilized intracellular calcium
CCCCC/C=C\CC(=O)/C=C/C=C\C/C=C\CCCC(=O)O [12-oxo-ETE],Activation of the OXE receptor,[10],do not activate the OXE receptor
CCCCCC(=O)/C=C/C=C\C/C=C\C/C=C\CCCC(=O)O [15-oxo-ETE],Activation of the OXE receptor,[10],do not activate the OXE receptor
"CSc1nc2ccc3nc(NC(=O)C(c4ccccc4)c4ccccc4)sc3c2s1 [Gue1654, 7-(methylthio)-2-[(2,2-diphenylacetyl)amino]benzo[1,2-d:4,3-d′]bisthiazole]",Times less potent than 53 and 34 in blocking actin polymerization in eosinophils,[12],about 10 times
same,Times less potent than 53 and 34 in blocking actin polymerization in neutrophils,[13],about 10 times
CCCCc1cc2ccccc2n1C(=O)CCCC(=O)O [compound 8],Reduction in antagonist potency relative to 10,[1]; [15],over 10 fold
CCCCCc1cc2ccccc2n1C(=O)CCCC(=O)O [compound 9],Antagonist potency compared with 10,[1]; [15],small decrease in potency
CCCCCCc1cc2ccccc2n1C(=O)CCCC(=O)O [compound 10],Effect on 5-oxo-ETE-induced calcium mobilization,[1]; 5-oxo-ETE 10 nM,completely abolished
CCCCCCCc1cc2ccccc2n1C(=O)CCCC(=O)O [compound 11],Antagonist potency compared with 10,[1]; [15],slightly increased potency
CCCCCCCCc1cc2ccccc2n1C(=O)CCCC(=O)O [compound 12],Antagonist potency compared with 10,[1]; [15],slightly increased potency
CCCCCCCCCCCc1cc2ccccc2n1C(=O)CCCC(=O)O [compound 13],Antagonist potency compared with 10,[1]; [15],slightly increased potency
"CCCC/C=C/c1cc2ccccc2n1C(=O)CCCC(=O)O [compound 14, 5-(2-Hex-1-enyl-indol-1-yl)-5-oxo-pentanoic acid]",Antagonist potency compared with 10,[1]; [15],reduced potency
"CCCCCCCCC/C=C\c1cc2ccccc2n1C(=O)CCCC(=O)O [compound 15, (Z)-5-oxo-5-(2-(undec-1-en-1-yl)-1H-indol-1-yl)pentanoic acid]",Antagonist potency compared with 13,[1]; [15],little effect
"CCCCCCc1cc2ccccc2n1C(=O)CC(C)(C)CC(=O)O [compound 17, 5-(2-hexyl-1H-indol-1-yl)-3,3-dimethyl-5-oxopentanoic acid]",Reduction in antagonist potency relative to 10,[1]; [15],about 10 fold
"CCCCCCc1cc2ccccc2n1C(=O)CC1(CC(=O)O)CC1 [compound 25, 2-(1-(2-(2-hexyl-1H-indol-1-yl)-2-oxoethyl)cyclopropyl)acetic acid]",Antagonist potency compared with 10,[1]; [15],relatively little effect
"CCCCCCc1cc2ccccc2n1C(=O)CC(C)CC(=O)O (stereo not shown) [compound 27, 5-(2-hexyl-1H-indol-1-yl)-3-methyl-5-oxopentanoic acid]",Increase in antagonist potency relative to 10,[1]; [15],over 10 times
"CCCCCCc1cc2ccccc2n1C(=O)CCC(=O)O [compound 29, 4-(2-Hexyl-indol-1-yl)-4-oxo-butyric acid]",Antagonist potency compared with 10,[1]; [15],nearly eliminated antagonist activity
"CCCCCCc1cc2ccc(Br)cc2n1C(=O)CC(C)CC(=O)O (stereo not shown) [compound 35, 5-(6-bromo-2-hexyl-1-H-indol-1-yl)-3-methyl-5-oxo-pentanoic acid]",Increase in antagonist potency relative to 27,[1]; [15],approximately 3 fold
"CCCCCCc1cc2ccc(OC)cc2n1C(=O)CC(C)CC(=O)O (stereo not shown) [compound 36, 5-(2-hexyl-6-methoxy-1-H-indol-1-yl)-3-methyl-5-oxo-pentanoic acid]",Antagonist potency compared with 27,[1]; [15],reduced potency by several fold
"CCCCCCc1cc2cc(Cl)ccc2n1C(=O)CC(C)CC(=O)O (stereo not shown) [compound 41, 5-(5-chloro-2-hexyl-1-H-indol-1-yl)-3-methyl-5-oxo-pentanoic acid]",Antagonist potency compared with 27,[1]; [15],relatively little effect
"CCCCCCc1cc2cc(Br)ccc2n1C(=O)CC(C)CC(=O)O (stereo not shown) [compound 42, 5-(5-bromo-2-hexyl-1-H-indol-1-yl)-3-methyl-5-oxo-pentanoic acid]",Antagonist potency compared with 27,[1]; [15],reduced potency by several fold
"CCCCCCc1c(C)c2ccccc2n1C(=O)CC(C)CC(=O)O (stereo not shown) [compound 47, 5-(2-hexyl-3-methyl-1-H-indol-1-yl)-3-methyl-5-oxo-pentanoic acid]",Antagonist potency compared with 27,[1]; [15],relatively little effect
"CCCCCCc1[nH]c2ccccc2c1C(=O)CCCC(=O)O [compound 48, 5-(2-Hexyl-1H-indol-3-yl)-5-oxo-pentanoic acid]",Effect on 5-oxo-ETE-induced calcium mobilization,[1]; 5-oxo-ETE 10 nM,modest antagonist effect
"CCCCCCc1c(C(=O)CCCC(=O)O)c2ccccc2n1C [compound 50, 5-(2-hexyl-1-methyl-1-H-indol-3-yl)-5-oxo-pentanoic acid]",Antagonist potency compared with 48,[1]; [15],slightly increased potency
"CCCCCCc1c(C(=O)CCCC(=O)O)c2cc(Cl)ccc2n1C [compound 51, 5-(5-chloro-2-hexyl-1-methyl-1-H-indol-3-yl)-5-oxo-pentanoic acid]",Antagonist potency compared with 27,[1]; [15],less potent than 27
same,Increase in antagonist potency relative to 50,[1]; [15],about 10 times
"CCCCCCc1c(C(=O)CC(C)CC(=O)O)c2cc(Br)ccc2n1C (stereo not shown) [compound 54, 5-(5-bromo-2-hexyl-1-methyl-1-H-indol-3-yl)-3-methyl-5-oxo-pentanoic acid]",Antagonist potency compared with 53,[1]; [15],equipotent
"CCCCCCc1c(C(=O)CC(C)CC(=O)O)c2ccc(Cl)cc2n1C (stereo not shown) [compound 56, 5-(6-chloro-2-hexyl-1-methyl-1-H-indol-3-yl)-3-methyl-5-oxo-pentanoic acid]",Increase in antagonist potency relative to 52,[1]; [15],about 4 fold
CCCCCCc1nc2ccccc2cc1C(=O)CCCC(=O)O [quinoline derivative],Agonist activity (calcium mobilization by the compound itself),[14],did not act as an agonist
